pIC50: −log10 of the molar value.
Legend:
[1] = test system: Rattus norvegicus; experiment: Anticoagulant activity in Wistar rats in vivo assessed as prothrombin time
[2] = test system: Rattus norvegicus; experiment: Hepatotoxicity in Wistar albino rat assessed as change in serum ALP level at 0.5 mg/kg, ip measured after 24 hrs; type: toxicity, organism-based; design: dose 0.5 mg/kg, route intraperitoneal; conditions: in vivo
[3] = test system: Rattus norvegicus; experiment: Hepatotoxicity in Wistar albino rat assessed as change in serum gamma-GT level at 0.5 mg/kg, ip measured after 24 hrs; type: toxicity, organism-based; design: dose 0.5 mg/kg, route intraperitoneal; conditions: in vivo
[4] = test system: Plasma; experiment: Anticoagulant activity in Wistar albino rat plasma assessed as international normalized ratio at 0.1 mg/kg, ip; type: functional; conditions: route intraperitoneal
Summary of the method: (§1)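 Adult Wistar rats (2.5 months, 220–250 g), three per compound and control, were given a single i.p. dose of 0.1 or 0.5 mg/kg in ethanol solution and sacrificed 24 h later. […] Plasma prothrombin time was measured by Quick method and reported in seconds and as INR, from at least three measurements.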

[5] = test system: Plasma; experiment: Anticoagulant activity in human plasma assessed as international normalized ratio at 1 mg/ml; type: functional
Summary of the method: (§2)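 Frozen human plasma (blood type A+) was used. Compounds were prepared at 1 mg/mL in a vehicle of 96% EtOH, 0.9% NaCl, 20% glycerol and phosphate buffer pH 7. Prothrombin time was measured by Quick method and reported in seconds and as INR, with SD from at least three measurements.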

[6] = test system: Rattus norvegicus; experiment: Hepatotoxicity in Wistar albino rat assessed as change in serum AST level at 0.5 mg/kg, ip measured after 24 hrs; type: toxicity, organism-based; design: dose 0.5 mg/kg, route intraperitoneal; conditions: in vivo
[7] = test system: Rattus norvegicus; experiment: Hepatotoxicity in Wistar albino rat assessed as change in serum bilirubin level at 0.5 mg/kg, ip measured after 24 hrs; type: toxicity, organism-based; design: dose 0.5 mg/kg, route intraperitoneal; conditions: in vivo
[8] = test system: Plasma; experiment: Anticoagulant activity in human plasma assessed as prothrombin time at 1 mg/ml; type: functional
Summary of the method: as §2

[9] = test system: Rattus norvegicus; experiment: Hepatotoxicity in Wistar albino rat assessed as change in serum protein level at 0.5 mg/kg, ip measured after 24 hrs; type: toxicity, organism-based; design: dose 0.5 mg/kg, route intraperitoneal; conditions: in vivo
[10] = test system: Plasma; experiment: Anticoagulant activity in Wistar albino rat plasma assessed as fibrinogen level; type: functional
Summary of the method: (§3)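 Adult albino Wistar rats (2.5 months old, 220–250 g), three per compound and control. […] Fibrin time and fibrinogen were determined on plasma. Fibrinogen was quantified by biuret method at 540 nm. At least three measurements, reported with standard deviation.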

[11] = test system: Rattus norvegicus; experiment: Hepatotoxicity in Wistar albino rat assessed as change in serum ALT level at 0.5 mg/kg, ip measured after 24 hrs; type: toxicity, organism-based; design: dose 0.5 mg/kg, route intraperitoneal; conditions: in vivo
[12] = test system: Plasma; experiment: Anticoagulant activity in Wistar albino rat plasma assessed as international normalized ratio at 0.5 mg/kg, ip; type: functional; conditions: route intraperitoneal
Summary of the method: as §1

[13] = test system: Rattus norvegicus; experiment: Hepatotoxicity in Wistar albino rat assessed as change in serum iron level at 0.5 mg/kg, ip measured after 24 hrs; type: toxicity, organism-based; design: dose 0.5 mg/kg, route intraperitoneal; conditions: in vivo
[14] = test system: Plasma; experiment: Anticoagulant activity in Wistar albino rat plasma assessed as prothrombin time at 0.5 mg/kg, ip; type: functional; conditions: route intraperitoneal
Summary of the method: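 Adult Wistar rats (2.5 months, 220–250 g), three per compound and control, were given a single i.p. dose of 0.1 or 0.5 mg/kg in ethanol solution and sacrificed 24 h later. Plasma prothrombin time was measured by Quick method and reported in seconds and as INR, from at least three measurements.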

[15] = test system: Rattus norvegicus; experiment: Hepatotoxicity in Wistar albino rat assessed as change in serum albumin level at 0.5 mg/kg, ip measured after 24 hrs; type: toxicity, organism-based; design: dose 0.5 mg/kg, route intraperitoneal; conditions: in vivo
[16] = test system: Plasma; experiment: Anticoagulant activity in Wistar albino rat plasma assessed as fibrin time; type: functional
Summary of the method: as §3

[17] = test system: Plasma; experiment: Anticoagulant activity in Wistar albino rat plasma assessed as prothrombin time at 0.1 mg/kg, ip; type: functional; conditions: route intraperitoneal
Summary of the method: as §1

Compound	pIC50 [1]	Activity [2]	Activity [3]	Ratio [4]	Ratio [5]	Activity [6]	Activity [7]	PT [8]	Activity [9]	Activity [10]	Activity [11]	Ratio [12]	Activity [13]	PT [14]	Activity [15]	Time [16]	PT [17]
COC(=O)/C(C(C)=O)=C(/C)c1c(O)c2ccccc2oc1=O	2.94	285 U/L	2.8 U/L	0.92	1.8	236.9 U/L	1.7 µmol/L	19 s	66.4 g/L	1.6 g/L	65.5 U/L	0.94	23.9 µmol/L	9.8 s	38.9 g/L	40.7 s	9.3 s
O=c1oc2ccccc2c(O)c1-c1csc(Nc2ccc([N+](=O)[O-])cc2)n1	2.63	204 U/L	3.8 U/L	0.65	2.44	264.4 U/L	1.7 µmol/L	25 s	63 g/L	1.8 g/L	68.7 U/L	0.68	14.8 µmol/L	9.1 s	37.2 g/L	33.7 s	8.1 s
O=C(O)CCCCNc1nc(-c2c(O)c3ccccc3oc2=O)cs1	3.03	246 U/L	3.5 U/L	0.64	2.1	231.5 U/L	1.2 µmol/L	22 s	71.5 g/L	2.5 g/L	52.6 U/L	0.67	27.4 µmol/L	10 s	35.4 g/L	23.9 s	8 s
COC(=O)/C=C(/C)c1c(O)c2ccccc2oc1=O	2.56	333 U/L	3 U/L	0.64	1.9	154.3 U/L	1.4 µmol/L	20 s	65.2 g/L	1.8 g/L	57.2 U/L	0.67	54.2 µmol/L	9 s	39 g/L	35.2 s	8 s
O=c1oc2ccccc2c(O)c1-c1csc(Nc2cccc3ccccc23)n1	3.23	210 U/L	4.3 U/L	0.94	2.7	345.3 U/L	2 µmol/L	27.5 s	72.8 g/L	1.9 g/L	85 U/L	0.94	24.6 µmol/L	9.7 s	41.3 g/L	33.2 s	9.2 s
CCN(CC)c1nc(-c2c(O)c3ccccc3oc2=O)cs1	3.03	192 U/L	4.4 U/L	0.64	1.75	254.8 U/L	2 µmol/L	18.5 s	63.2 g/L	1.4 g/L	64.7 U/L	0.67	25 µmol/L	10 s	36.7 g/L	44.9 s	8 s
CC(=O)C(C(C)=O)=C(C)c1c(O)c2ccccc2oc1=O	2.86	223 U/L	4.4 U/L	0.69	1.55	201.4 U/L	1.5 µmol/L	17 s	66.5 g/L	2.47 g/L	56.4 U/L	0.72	32.4 µmol/L	9.6 s	40.6 g/L	24.6 s	8.6 s
Cc1ccccc1Nc1nc(-c2c(O)c3ccccc3oc2=O)cs1	2.27	318 U/L	3.6 U/L	0.68	1.7	263.4 U/L	1.8 µmol/L	18.1 s	69.2 g/L	2.1 g/L	59.5 U/L	0.68	29.2 µmol/L	8.1 s	36.3 g/L	28.7 s	8.1 s
COC(=O)/C(C(=O)O)=C(\C)c1c(O)c2ccccc2oc1=O	2.50	215 U/L	4.4 U/L	0.37	1.9	218.4 U/L	1.8 µmol/L	20 s	62.8 g/L	3.2 g/L	51.8 U/L	0.48	19.4 µmol/L	8.7 s	35.8 g/L	19.4 s	5.7 s
CC(=O)c1c(O)c2ccccc2oc1=O	2.77	200 U/L	3.8 U/L	0.9	1.25	160.5 U/L	1.7 µmol/L	14 s	63.8 g/L	2.5 g/L	34.8 U/L	0.9	26.1 µmol/L	9.5 s	31.9 g/L	44.9 s	9.1 s

Source: ChEMBL document CHEMBL2046403, “Biochemical and pharmacological evaluation of 4-hydroxychromen-2-ones bearing polar C-3 substituents as anticoagulants” (Eur J Med Chem, 2012)
